Assay results reported in ChEMBL document CHEMBL1123929, “Investigation of peripheral cholecystokinin receptor heterogeneity by cyclic and related linear analogues of CCK26-33: synthesis and biological properties” (J Med Chem, 1987).
Non-standard residues stand in square brackets, D forms with d. Residues, ends and D or L forms follow the SMILES beside them. *: point of attachment. sY = N[C@@H](Cc1ccc(OS(=O)(=O)O)cc1)C(=O)O; Nle = CCCC[C@H](N)C(=O)O; Boc = CC(C)(C)OC(=O)*

Experiments:
[1] = molecular target: T1, Cholecystokinin receptor type A (Rattus norvegicus, UniProt P30551); assay: Evaluated for binding affinity measured by inhibiting [3H]Boc[Nle28,31]CCK27-33 specific binding to Cholecystokinin receptor in rat pancreas membranes at a KD concentration of 4.4 nM; type: cell membranes, Membrane
T1 sequence (P30551 whole entry): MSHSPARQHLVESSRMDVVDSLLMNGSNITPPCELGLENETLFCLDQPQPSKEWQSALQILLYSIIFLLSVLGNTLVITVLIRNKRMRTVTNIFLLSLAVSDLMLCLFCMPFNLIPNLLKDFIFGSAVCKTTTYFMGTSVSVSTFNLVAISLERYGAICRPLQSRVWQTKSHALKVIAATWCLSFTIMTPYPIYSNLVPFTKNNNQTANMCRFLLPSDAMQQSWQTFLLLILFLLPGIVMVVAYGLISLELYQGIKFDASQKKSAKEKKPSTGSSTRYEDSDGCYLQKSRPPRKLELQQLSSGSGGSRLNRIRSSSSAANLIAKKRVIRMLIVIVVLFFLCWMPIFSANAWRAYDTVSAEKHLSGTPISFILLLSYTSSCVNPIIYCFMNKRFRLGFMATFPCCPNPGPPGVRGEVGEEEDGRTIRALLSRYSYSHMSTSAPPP

Cholecystokinin receptor = molecular target: T2, Cholecystokinin receptor (Mus musculus, UniProt O08786+P56481); assay: Binding affinity measured by inhibiting [3H]Boc[Nle28,31]CCK27-33 specific binding to Cholecystokinin receptor in mouse brain membranes at a KD concentration of 0.19 nM; type: cell membranes, Membrane
T2 sequence (O08786 whole entry): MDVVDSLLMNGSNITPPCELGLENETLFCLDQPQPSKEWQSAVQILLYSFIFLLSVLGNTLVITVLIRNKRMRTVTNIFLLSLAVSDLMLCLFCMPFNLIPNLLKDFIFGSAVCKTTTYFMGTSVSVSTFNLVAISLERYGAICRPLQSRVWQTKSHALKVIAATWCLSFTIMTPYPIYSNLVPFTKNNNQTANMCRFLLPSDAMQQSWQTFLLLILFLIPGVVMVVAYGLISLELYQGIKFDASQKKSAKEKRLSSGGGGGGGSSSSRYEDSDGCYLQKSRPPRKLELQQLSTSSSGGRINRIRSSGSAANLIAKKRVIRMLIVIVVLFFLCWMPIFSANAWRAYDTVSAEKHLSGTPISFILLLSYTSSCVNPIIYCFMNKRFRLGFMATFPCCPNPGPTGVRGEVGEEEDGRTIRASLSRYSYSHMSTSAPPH
T2 sequence (P56481 whole entry): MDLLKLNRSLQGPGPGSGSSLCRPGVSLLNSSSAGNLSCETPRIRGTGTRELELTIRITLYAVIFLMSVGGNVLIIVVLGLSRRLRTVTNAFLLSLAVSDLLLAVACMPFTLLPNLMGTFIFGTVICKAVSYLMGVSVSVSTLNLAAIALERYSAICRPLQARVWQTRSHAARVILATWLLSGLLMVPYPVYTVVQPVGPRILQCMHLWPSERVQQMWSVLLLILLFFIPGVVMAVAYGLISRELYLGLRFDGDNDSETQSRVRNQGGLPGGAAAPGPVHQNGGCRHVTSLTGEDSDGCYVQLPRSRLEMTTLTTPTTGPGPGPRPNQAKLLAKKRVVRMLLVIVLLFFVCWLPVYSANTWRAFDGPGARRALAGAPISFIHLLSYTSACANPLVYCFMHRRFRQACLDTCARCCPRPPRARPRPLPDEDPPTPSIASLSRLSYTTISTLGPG

Rattus norvegicus = species on record: Rattus norvegicus; assay: Evaluated for agonist activity measured as amylase secretion by rat pancreas; type: functional
How it was run: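 Rat pancreas fragments stimulated with peptide (Na salt form). Amylase released into the medium was measured with Phadebas reagent by the Ceska method. EC50 was taken from concentration–response curves. Results are means of three separate experiments, each value in triplicate.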

Cavia porcellus [2] = species on record: Cavia porcellus; assay: Evaluated for contractile activities of guinea pig ileum for agonistic activity; type: functional
How it was run: (§1)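 Isolated guinea pig ileum contraction by the Hutchinson and Dockray method, with atropine present (1.5 mg/L). Agonism was tested by direct contraction. Antagonism was tested against contraction evoked by 3 × 10⁻⁹ M CCK8. Peptides were used as Na salts. Values are mean ± SEM of three separate experiments.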

Cavia porcellus [3] = species on record: Cavia porcellus; assay: Evaluated for contractile activities of guinea pig ileum for antagonistic activity (contraction induced by 3, 10e -9M of CCK-8); type: functional; how it was run: as §1

| Ki [1] | Ki (Cholecystokinin receptor) | EC50 (Rattus norvegicus) | EC50 (Cavia porcellus [2]) | SMILES | EC50 (Cavia porcellus [3]) |
| --- | --- | --- | --- | --- | --- |
| > 10000 nM | > 0.00001 M | > 1000 nM | > 10000 nM | CCCC[C@H](NC(=O)[C@H](Cc1c[nH]c2ccccc12)NC(=O)[C@H]1CCCCNC(=O)C[C@H](NC(=O)OC(C)(C)C)C(=O)N[C@@H](Cc2ccc(OS(=O)(=O)O)cc2)C(=O)N[C@@H](CCCC)C(=O)N1)C(=O)N[C@@H](CC(=O)O)C(N)=O | > 10000 nM |
| – | 1.91e-10 M | 2.8 nM | 3.2 nM | CCCC[C@H](NC(=O)[C@H](Cc1ccc(OS(=O)(=O)O)cc1)NC(=O)OC(C)(C)C)C(=O)NCC(=O)N[C@@H](Cc1c[nH]c2ccccc12)C(=O)N[C@@H](CCCC)C(=O)N[C@@H](CC(=O)O)C(=O)N[C@@H](Cc1ccccc1)C(N)=O (Boc-[sY][Nle]GW[Nle]DF-NH2) | – |
| > 10000 nM | > 1e-05 M | > 100000 nM | > 10000 nM | CCCC[C@H](NC(=O)[C@H](Cc1c[nH]c2ccccc12)NC(=O)[C@@H](CCCCN)NC(=O)[C@H](CCCC)NC(=O)[C@H](Cc1ccc(OS(=O)(=O)O)cc1)NC(=O)[C@H](CC(=O)O)NC(=O)OC(C)(C)C)C(=O)N[C@@H](CC(=O)O)C(N)=O | > 10000 nM |
| 340 nM | 3e-07 M | 40 nM | > 10000 nM | CCCC[C@H](NC(=O)[C@H](Cc1c[nH]c2ccccc12)NC(=O)[C@@H](CCCCN)NC(=O)[C@H](CCCC)NC(=O)[C@H](Cc1ccc(OS(=O)(=O)O)cc1)NC(=O)[C@H](CC(=O)O)NC(=O)OC(C)(C)C)C(=O)N[C@@H](CC(=O)O)C(=O)N[C@@H](Cc1ccccc1)C(N)=O | 15000 nM |

| SMILES | Ki [1] | Ki (Cholecystokinin receptor) | EC50 (Rattus norvegicus) | EC50 (Cavia porcellus [2]) | EC50 (Cavia porcellus [3]) |
| --- | --- | --- | --- | --- | --- |
| CSCC[C@H](NC(=O)[C@H](Cc1ccc(OS(=O)(=O)O)cc1)NC(=O)[C@@H](N)CC(=O)O)C(=O)NCC(=O)N[C@@H](Cc1c[nH]c2ccccc12)C(=O)N[C@@H](CCSC)C(=O)N[C@@H](CC(=O)O)C(=O)N[C@@H](Cc1ccccc1)C(N)=O [SINCALIDE] | – | 4.91e-10 M | 1 nM | 2 nM | – |
